In the library only some 4.5% were active in any assay of this set; here they are far more common.
OX1R antag-1 = OX1R (HCRTR1) antagonists, primary screen, fluorescence, CHO/OX1R cells, Fluo-8 calcium, orexin A | Orexin/Hypocretin receptor type 1 (Homo sapiens), O43613 | Fluo-8 calcium fluorescence | inhibition, % at 5 µM | 330,000 tested, 0.43% active;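 active = inhibition above its plate's threshold, mean inhibition of all tested compounds on the plate plus 3 SD, cut at about 37% in these data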;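 also: 0% = orexin A challenge wells and 100% = SB-334867-A antagonist wells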
TAAR1 antagonist = human TAAR1 antagonists, primary screen, Fluo-8 calcium fluorescence, CHO RD-HGA16 cells; antagonist; 360,000 tested, 1.5% active; Trace amine-associated receptor 1 (Homo sapiens), Q96RJ0; inhibition, % at 3 µM;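 active = inhibition above a per-plate cutoff, the mean inhibition of test compounds on that plate plus 3 SD, cut at about 49% in these data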;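 also: 0% = DMSO plus EC80 beta-PEA response and 100% = DMSO alone without agonist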
Target sequence (Q96RJ0 whole entry, looked up): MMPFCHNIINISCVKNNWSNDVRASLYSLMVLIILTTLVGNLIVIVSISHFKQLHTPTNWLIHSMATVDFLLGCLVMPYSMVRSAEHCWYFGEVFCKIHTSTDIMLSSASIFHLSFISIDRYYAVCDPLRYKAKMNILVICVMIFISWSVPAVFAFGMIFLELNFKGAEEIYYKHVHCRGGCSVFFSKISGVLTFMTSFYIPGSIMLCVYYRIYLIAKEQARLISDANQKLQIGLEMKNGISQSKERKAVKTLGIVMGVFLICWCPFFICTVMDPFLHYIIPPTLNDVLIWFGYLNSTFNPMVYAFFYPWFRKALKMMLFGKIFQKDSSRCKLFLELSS
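Material: CHO RD-HGA16 cells bearing hTAAR1; compound dosing: one-point dosing, 3 µM nominal final; schedule: dye loading 75 min at 37 °C, then 30 min room temperature; measured by: calcium fluorescence with Fluo-8; control set: vehicle and agonist controls; replication: n of 1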
CHO parental Ca = ATP-evoked calcium signal inhibitors, parental CHO, primary screen, counter-screen for OX1R antagonist project, cell-based, fluorescence, Fluo-8 calcium dye; parental CHO-K1, ATP-induced calcium, Fluo-8 fluorescence; inhibition, % at 5.6 µM; 330,000 tested, 0.63% active;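 active = inhibition above that plate's mean sample inhibition plus 3 SD, cut at about 26% in these data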;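 also: 0% = ATP-challenged DMSO wells and 100% = DMSO wells without ATP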
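Test system: untransfected parental CHO cell line. Compound: one dose, 5.6 µM nominal. Detection: intracellular calcium via Fluo-8 no-wash fluorescent dye. Measure: % inhibition. Benchmarks: ATP-challenged DMSO wells low, unchallenged DMSO wells high.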
GPR7 antagonist = GPR7 receptor antagonists, primary screen, cell-based, fluorescence, single concentration | Neuropeptides B/W receptor type 1 (Homo sapiens), P48145 | inhibition, % at 4.4 µM | AID 1861, 2009 | 290,000 tested, 1.1% active | GPR7-expressing cells, fluorescence antagonist assay; in the data active = inhibition above about 16%, passing the limit was not always enough;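 also: cells stimulated with the agonist NPW; 0% = agonist with vehicle and 100% = vehicle without agonist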
Target sequence (P48145 whole entry, looked up): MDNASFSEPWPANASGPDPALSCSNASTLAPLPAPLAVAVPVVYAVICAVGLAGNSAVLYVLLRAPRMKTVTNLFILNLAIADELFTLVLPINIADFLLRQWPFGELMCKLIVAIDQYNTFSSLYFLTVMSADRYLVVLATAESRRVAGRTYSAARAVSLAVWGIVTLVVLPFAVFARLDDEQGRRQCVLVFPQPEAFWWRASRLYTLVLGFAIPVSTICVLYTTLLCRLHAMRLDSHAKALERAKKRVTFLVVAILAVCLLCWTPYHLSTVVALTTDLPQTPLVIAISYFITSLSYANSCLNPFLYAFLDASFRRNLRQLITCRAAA
TAAR1 agonist = human TAAR1 agonists, primary screen, Fluo-8 calcium fluorescence, CHO RD-HGA16 cells; vehicle wells 0%, saturating PEA agonist 100%; activation, % at 3 µM; 360,000 tested, 0.99% active; AID 624467, 2012;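 active = activation above the mean activation of all test compounds in the run plus 3 SD, cut at about 38% in these data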
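System: CHO-derived RD-HGA16 cells with stable Gα16 and human TAAR1. Times: 17-24 h plating, Fluo-8 75 min 37 °C, 30 min RT. Measured by: calcium-sensitive Fluo-8 signal, excitation 470-495, emission 515-575 nm. Read-out basis: % activation relative to PEA EC100 response. Control set: DMSO and PEA EC100. Repeats: no replicates (n 1).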
OX1R antag-2 = antagonists of human orexin 1 receptor (OX1R); inhibition, % at 6.6 µM; 330,000 tested, 1.8% active; Orexin/Hypocretin receptor type 1 (Homo sapiens), O43613; OX1R-expressing cells, FRET antagonist read-out; AID 485270, 2010; in the data active = inhibition mostly above about 38%, no sharp cut-off; inactive = mostly below about 40%;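 also: 0% = agonist challenge alone and 100% = reference antagonist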
OX1R Fluo8 conf = OX1R (HCRTR1) antagonists, confirmation, fluorescence, CHO/OX1R cells, Fluo-8 calcium, orexin A. shares compounds with OX1R antag-1. orexin A calcium Fluo-8 fluorescence. inhibition, % at 5 µM. 1,100 tested, 38% active; in the data active = inhibition above about 29%;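 also: 0% = agonist challenge alone and 100% = reference antagonist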
CHO Ca triplic = ATP-evoked calcium inhibition in parental CHO, counter-screen for OX1R antagonist project, cell-based, fluorescence, CHO-K1, triplicate; shares compounds with OX1R antag-1; ATP-induced calcium, Fluo-8 fluorescence; inhibition, % at 5.6 µM; 1,100 tested, 9.3% active; AID 492965, 2010;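 active = inhibition above a per-plate limit, the mean inhibition of that plate's test compounds plus 3 SD, cut at about 25% in these data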;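 also: 0% = ATP challenge with DMSO and 100% = DMSO without ATP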
OX1R HTRF confirm = OX1R (HCRTR1) antagonists, confirmation, cell-based, HTRF | AID 492964, 2010 | OX1R-expressing cells, HTRF antagonist assay | inhibition, % at 6.6 µM | shares compounds with OX1R antag-2 | 1,800 tested, 49% active; in the data active = inhibition above about 55%;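 also: CHO cells expressing OX1R stimulated with orexin A at about EC80; 0% = agonist challenge alone and 100% = reference antagonist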
CHO-K1 HTRF = signal inhibition in parental CHO-K1 cells, counter-screen for OX1R antagonist project, cell-based, HTRF. shares compounds with OX1R antag-2. HTRF counterscreen. inhibition, % at 6.6 µM. 1,800 tested, 48% active; in the data active = inhibition above about 17%;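 also: 0% = agonist challenge with vehicle and 100% = vehicle alone without agonist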
Numbers without * were called inactive; nt = no result shown.

SMILES	OX1R antag-1	TAAR1 antagonist	CHO parental Ca	GPR7 antagonist	TAAR1 agonist	OX1R antag-2	OX1R Fluo8 conf	CHO Ca triplic	OX1R HTRF confirm	CHO-K1 HTRF
Cc1cc(NC(=O)CSc2nc(-c3cccs3)nc3ccccc23)no1	45*	12	0	nt	-1	62*	16	-16	82*	-5
O=C(NC(Cc1c[nH]c2ccccc12)C(=O)N/N=C/c1cccnc1)c1cccs1 (configuration not stated)	37	0	-18	-9	6	71*	24	-4	54	0
O=C(C(=O)N1CCN(S(=O)(=O)c2ccc(C(F)(F)F)cc2)CC1)c1cccc(C(F)(F)F)c1	nt	-10	nt	nt	-2	nt	nt	nt	nt	nt
CC(CC(=O)Nc1cccc(S(=O)(=O)N2CCCCC2)c1)c1ccccc1 (configuration not stated)	35	16	-8	nt	6	29*	3	-13	49	3
Cn1c2ccccc2c(=O)c2cc(C#Cc3cccc(N)c3)ccc21	55*	nt	-11	nt	nt	92*	40*	6	88*	13
CCC(=O)Nc1cc(NC(=O)CSc2ncc(-c3ccc(F)cc3)n2Cc2ccco2)ccc1C	50*	15	-19	-11	9	84*	36*	-20	63*	-5
Cc1ccc(-c2csc(=Nc3cccnc3)n2CCCn2ccnc2)cc1C	-15	-2	-22	-4	6	49	nt	nt	nt	nt
CC(=O)c1ccc(NC(=O)c2ccc3nc(-c4ccco4)c(-c4ccco4)nc3c2)cc1	-29	nt	-2	-1	nt	36	nt	nt	nt	nt
OC1OC2COC(c3ccccc3)OC2C(O)C1O (configuration not stated)	nt	-11	nt	nt	1	nt	nt	nt	nt	nt
O=[N+]([O-])c1ccc2nc(-c3ccncc3)[nH]c2c1	-5	-23	-9	-18	2	17	nt	nt	nt	nt
O=C(Oc1ccc(NC2=C(Cl)C(=O)c3ccccc3C2=O)cc1)c1ccc([N+](=O)[O-])cc1	nt	nt	nt	-8	nt	nt	nt	nt	nt	nt
COCCN1C(=O)CCC1(C)c1nnnn1-c1ccc2c(c1)OCCO2 (configuration not stated)	nt	-14	nt	nt	5	nt	nt	nt	nt	nt
COc1ccc2cc(C(=O)/C=C/c3cc(OC)c(O)c(OC)c3)ccc2c1	35	23	-15	-5	21	62*	49*	-1	75*	-9
C=CCNC(=S)N(C)[C@H]1C[C@H]2c3cc(-c4ccccc4C)ccc3CCN2C[C@H]1[C@H](C)O	nt	-27	nt	nt	2	nt	nt	nt	nt	nt
COc1ccc(S(=O)(=O)NCc2ccc(C(=O)NCCN(C)Cc3ccccc3)cc2)cc1	nt	4	nt	nt	10	nt	nt	nt	nt	nt
O=C(Nc1cc(Sc2ccccn2)cc([N+](=O)[O-])c1)c1ccc(Cl)cc1	40	14	20	-8	15	94*	-21	12	34	-2
Cc1[nH]c2ccccc2c1C(=O)CSc1nc2ccccc2[nH]1	54*	55*	-13	-2	14	80*	38*	-2	91*	2
O=c1c2ccccc2oc2cc(-c3ccc4[nH]ccc4c3)ccc12	67*	21	-5	nt	14	88*	76*	3	88*	5
CCOC(=O)[C@H]1[C@H]2COc3ccc(Cl)cc3[C@@H]2N2C(=O)CN(Cc3ccc(Cl)cc3)C(=O)[C@@]12C	-24	-13	-25	nt	2	7	nt	nt	nt	nt
CCOC(=O)N[C@@H](Cc1cccnc1)C(=O)N1CCC[C@H]1C(=O)NC1CCCC1	nt	-12	nt	nt	3	nt	nt	nt	nt	nt
Cc1[nH]c2ccc(C(=O)OC(C)C(=O)NC3CCCCC3C)cc2c1C (configuration not stated)	32	8	11	nt	-3	28	14	-6	nt	nt
CCOc1cc2[nH]c(=S)n(CCC(=O)NC3CCCCC3)c(=O)c2cc1OCC	nt	-4	nt	nt	0	nt	nt	nt	nt	nt
COc1cccc(C(=O)N=c2sc3cc(S(C)(=O)=O)ccc3n2C)c1	30	12	6	-5	8	56	20	6	nt	nt
CN1C[C@H](C(=O)N[C@]2(C)O[C@@]3(O)[C@@H]4CCCN4C(=O)[C@H](Cc4ccccc4)N3C2=O)CC2c3cccc4[nH]cc(c34)C[C@H]21 (some centres not stated)	-21	7	-7	nt	3	15	nt	nt	nt	nt
CCn1c(SCC(=O)Nc2nc(-c3ccccc3)cs2)nnc1-c1ccccc1O	79*	39	0	0	24	86*	-8	-20	86*	-11
SMILES	OX1R antag-1	TAAR1 antagonist	CHO parental Ca	GPR7 antagonist	TAAR1 agonist	OX1R antag-2	OX1R Fluo8 conf	CHO Ca triplic	OX1R HTRF confirm	CHO-K1 HTRF
CCCCc1c(-c2ccccc2OC)ncn1C(C)c1ccc(Cl)cc1 (configuration not stated)	nt	-5	nt	nt	3	nt	nt	nt	nt	nt
CCN(CC)c1ccc2cc(-c3nc4ccccc4n3C)c(=O)oc2c1	95*	55*	6	17*	28	83*	84*	12	89*	-7
COC(=O)[C@H](CC(C)C)NS(=O)(=O)N(Cc1ccccc1)[C@@H](CC(C)C)C(=O)OC	49	20	-27	nt	6	48*	14	-12	54	5
O=C(NCC1CCN(C(=O)C(=O)c2cccs2)CC1)c1ccc2ccccc2c1	nt	7	nt	nt	4	nt	nt	nt	nt	nt
Cn1c(CSc2ncccn2)nnc1SCC(=O)N1CCCc2ccccc21	32	13	-13	7	5	8	-2	-4	nt	nt
CC(CSc1nc2ccccc2s1)Cn1c(N2CCCC2)nc2c1c(=O)[nH]c(=O)n2C (configuration not stated)	61*	9	-19	-1	5	94*	35*	-18	87*	-2
COc1ccc(/C=N/Nc2snc(SC)c2C#N)cc1OC	74*	4	-17	2	26	109*	53*	-2	96*	17*

Screens: PubChem, The Scripps Research Institute Molecular Screening Center
